Many of the other results were omitted from the sample, so hits are more common in it than they were.
H69AR inhibit = proliferation blockers of H69AR lung cancer cells, primary screen, cell-based, human, 86K library; H69AR lung tumor viability, ATP luminescence, 72 h; hits give low values; viability, % at 10 µM; 6% of 85,000 active;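 active means viability at or below 40%; inactive means viability above 40%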;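 further: multidrug resistant small cell line overexpressing MRP-1 efflux transporter; 100% = mean luminescence of untreated control wells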
HUVEC prolif 384 = inhibitors of HUVEC proliferation, primary screen, cell-based, 384-well | CellTiter-Glo luminescence, 72 h; hits give low values | viability, % at 10 µM (by protocol) | 1.1% of 86,000 active | AID 648, 2007;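 active means viability at or below 30%; inactive means viability above 30%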;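 further: 100% = median luminescence of DMSO-only cell control wells on each plate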
bCat KO growth = primary screen for growth suppressors in beta-catenin knockout HCT116 cells (colon tumor, human). viability, % at 10 µM. 1.5% of 140,000 active. HCT116 beta-catenin knockout viability, CellTiter-Glo, 60 h; hits give low values;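 active means viability at or under a set limit, the compound median less 4 SD, cut at about 6% in these data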;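 further: 0% = Hyamine 1622 control at 20 µM and 100% = untreated cell control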
HCT116 PTEN-null = growth suppression of PTEN-null HCT116, primary screen, cell-based, CellTiter-Glo | HCT116 PTEN-null viability, 60 h; hits give low values | viability, % at 10 µM | 1.2% of 140,000 active | AID 827, 2007;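 active means viability at or below a set limit, 4 SD under the median of all tested compounds, cut at about 3.7% in these data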;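 further: PTEN knockout HCT116 line with beta catenin targeted HCT116 as companion control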
Lung fibro prol = antiproliferative effect on LL 47 fibroblasts – human, LL 47 cells, CellTiter-Glo luminescence, primary screen | LL 47 human lung fibroblast viability, ATP luminescence; hits give low values | viability, % at 10 µM | 1.1% of 85,000 active | AID 719, 2007;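 active means viability at or below 50% in the single dose screen; inactive means viability above 50%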;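 further: compound exposure lasted 72 h before the ATP readout; 100% = median luminescence of untreated cell-only wells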
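Test system: LL 47 human lung fibroblasts / Incubation: 72 h compound exposure at 37 °C after overnight plating / Technique: luminescent ATP detection, CellTiter-Glo / Compound dosing: 0.1% DMSO in all compound wells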
* = called active by the depositor.

How did CCOC(=O)c1sc(NC(=O)c2ccc(S(=O)(=O)N3CCCCC3)cc2)nc1-c1ccccc1 do in these assays?
bCat KO growth: 53; HCT116 PTEN-null: 46

How did O=C(/C(=C\c1ccccc1)c1nc2ccccc2[nH]1)c1ccc(Cl)cc1 do in these assays?
bCat KO growth: 2.2*; HCT116 PTEN-null: 1.9*

What do the screens show for `Cn1cc(-c2nnc(-c3ccccc3)o2)c2ccccc21`?
H69AR inhibit: 54; HUVEC prolif 384: 18*; bCat KO growth: 84; HCT116 PTEN-null: 82; Lung fibro prol: 59

What do the screens show for `CCOC(=O)CC1=C(C(=O)OCC)C(c2ccc(C)o2)C(C#N)=C(N)O1` (centres undefined)?
H69AR inhibit: 103; HUVEC prolif 384: 108; bCat KO growth: 86; HCT116 PTEN-null: 96; Lung fibro prol: 94

What do the screens show for `CCOc1ccc(C(=O)N(Cc2ccc(OC)cc2)Cc2cc3cc(OC)ccc3[nH]c2=O)cc1`?
H69AR inhibit: 19*; HUVEC prolif 384: 70; bCat KO growth: 87; HCT116 PTEN-null: 92; Lung fibro prol: 86

What do the screens show for `COc1cccc(-c2noc(N)c2C#N)c1`?
H69AR inhibit: 28*; HUVEC prolif 384: 100; bCat KO growth: 91; HCT116 PTEN-null: 96; Lung fibro prol: 97

How did COC(=O)C1CCCN1C(=O)COc1ccc(Cl)cc1Br (centres undefined) do in these assays?
bCat KO growth: 67; HCT116 PTEN-null: 74

How did COc1ccccc1N1CCN(C(=O)CSc2nnc3c4ccccc4nc(Cc4ccccc4)n23)CC1 do in these assays?
bCat KO growth: 57; HCT116 PTEN-null: 58

Results for O=C(Oc1ccc2c(c1)OCO2)c1cc2c(s1)CCC2 ?
H69AR inhibit: 96; HUVEC prolif 384: 55; bCat KO growth: 2.6*; HCT116 PTEN-null: 2.1*; Lung fibro prol: 66

How did C=CCn1cnc2c(c1=O)c1nc3ccccc3nc1n2/N=C/c1cc(OC)c(OC)c(OC)c1 do in these assays?
H69AR inhibit: 8.9*; HUVEC prolif 384: 39; bCat KO growth: 0.8*; HCT116 PTEN-null: 1.4*; Lung fibro prol: 24*

What do the screens show for `COc1ccc(NC(=O)CN(c2cc(C)cc(C)c2)S(=O)(=O)c2c(C)noc2C)cc1`?
H69AR inhibit: 90; HUVEC prolif 384: 85; bCat KO growth: 83; HCT116 PTEN-null: 79; Lung fibro prol: 91

What do the screens show for `Cc1nn(Cc2c(Cl)cccc2Cl)c(Cl)c1/C=C/C(=O)OCC(=O)NCC(F)(F)F`?
bCat KO growth: 4.2*; HCT116 PTEN-null: 4

How did O=C(C1CC1)N1CCc2cc(Br)cc(S(=O)(=O)N3CCCCCC3)c21 do in these assays?
H69AR inhibit: 37*; HUVEC prolif 384: 98; bCat KO growth: 75; HCT116 PTEN-null: 77; Lung fibro prol: 83

What do the screens show for `CC(C)NC(=O)CSc1nc(Cc2cccs2)nc2ccccc12`?
bCat KO growth: 89; HCT116 PTEN-null: 97

Results for CC1CCN(C(c2cccs2)c2nnnn2Cc2ccccc2)CC1 (centres undefined) ?
H69AR inhibit: 87; HUVEC prolif 384: 112; bCat KO growth: 61; HCT116 PTEN-null: 56; Lung fibro prol: 98

Results for O=S(=O)(NCC(c1ccco1)N1CCOCC1)c1ccc(Cl)cc1 (centres undefined) ?
bCat KO growth: 81; HCT116 PTEN-null: 99

How did CCc1c(C)nc2ncnn2c1NCCc1ccc(OC)cc1 do in these assays?
H69AR inhibit: 13*; HUVEC prolif 384: 80; bCat KO growth: 15; HCT116 PTEN-null: 15; Lung fibro prol: 68

What do the screens show for `COc1ccc(NS(=O)(=O)c2cc(C)ccc2C)cc1`?
H69AR inhibit: 13*; HUVEC prolif 384: 62; bCat KO growth: 8; HCT116 PTEN-null: 11; Lung fibro prol: 78

How did CC(c1ccccc1C(O)(c1ccccc1)c1ccccc1)N(C)C (centres undefined) do in these assays?
bCat KO growth: 36; HCT116 PTEN-null: 27

How did O=c1[nH]c(=O)n(Cc2ccccc2)c2nc(-c3ccc(Oc4ccc(F)cc4)c([N+](=O)[O-])c3)n(CCO)c12 do in these assays?
bCat KO growth: 0.8*; HCT116 PTEN-null: 1.1*

Results for CC(C)=NNc1nc2sc3c(c2c(=O)[nH]1)CC(C)(C)OC3 ?
bCat KO growth: 90; HCT116 PTEN-null: 100

How did Cn1c(=O)c(NCCO)c2c3c(cccc31)C(=O)c1ccccc1-2 do in these assays?
H69AR inhibit: 55; HUVEC prolif 384: 46; bCat KO growth: 92; HCT116 PTEN-null: 92; Lung fibro prol: 100

Results for O=C(CN(C1CC1)S(=O)(=O)c1ccc(S(=O)(=O)N2CCCCCC2)cc1)Nc1ccccc1 ?
H69AR inhibit: 37*; HUVEC prolif 384: 77; bCat KO growth: 95; HCT116 PTEN-null: 99; Lung fibro prol: 93

Results for Cc1ccc(S(=O)(=O)Nc2ccccc2/C=N/c2nc3ccccc3n2C)cc1 ?
bCat KO growth: 77; HCT116 PTEN-null: 75

What do the screens show for `Cc1c(CCOC(=O)CC23CC4CC(CC(C4)C2)C3)sc[n+]1CC(=O)c1ccc(Br)cc1`?
H69AR inhibit: 1.3*; HUVEC prolif 384: 2.2*; bCat KO growth: 4.8*; HCT116 PTEN-null: 7; Lung fibro prol: 26*

Results for Cc1cccc(Nc2nnc(SCC(=O)N(C)C3CCS(=O)(=O)C3)s2)c1C (centres undefined) ?
bCat KO growth: 92; HCT116 PTEN-null: 92

How did COc1cc(N=c2ssnc2Cl)c(OC)cc1Cl do in these assays?
H69AR inhibit: 1.1*; HUVEC prolif 384: 85; bCat KO growth: 101; HCT116 PTEN-null: 104; Lung fibro prol: 44*

Results for O=S(=O)(NC1CC1)c1ccc(S(=O)(=O)N(Cc2ccccn2)C2CCCC2)cc1 ?
H69AR inhibit: 103; HUVEC prolif 384: 111; bCat KO growth: 92; HCT116 PTEN-null: 90; Lung fibro prol: 94

What do the screens show for `COC(=O)c1ccc2c(=O)n(CC3CCCO3)c(SCC(=O)Nc3ccccc3OC)nc2c1` (centres undefined)?
H69AR inhibit: 83; HUVEC prolif 384: 86; bCat KO growth: 77; HCT116 PTEN-null: 66; Lung fibro prol: 113

Results for Cc1ccc(O)c(NC(=O)CCC2CCCCC2)c1 ?
H69AR inhibit: 27*; HUVEC prolif 384: 93; bCat KO growth: 98; HCT116 PTEN-null: 87; Lung fibro prol: 102

Results for Cc1ccc(C23CC4CC(CC(C(=O)OCC(=O)NC5CCS(=O)(=O)C5)(C4)C2)C3)cc1 (centres undefined) ?
bCat KO growth: 81; HCT116 PTEN-null: 85

What do the screens show for `O=C(Cn1nnc(-c2ccccc2NC(=O)c2cccs2)n1)Nc1ccccc1`?
H69AR inhibit: 15*; HUVEC prolif 384: 59; bCat KO growth: 61; HCT116 PTEN-null: 52; Lung fibro prol: 86

How did COc1ccc(Cn2c(SCc3ccccc3C)nc3cc(OC)c(OC)cc3c2=N)cc1 do in these assays?
bCat KO growth: 1.6*; HCT116 PTEN-null: 1.1*

From PubChem
